Consider one compound from ChEMBL document CHEMBL4346670, “Discovery of Novel Janus Kinase (JAK) and Histone Deacetylase (HDAC) Dual Inhibitors for the Treatment of Hematological Malignancies” (J Med Chem, 2019).

SMILES strings stand for the structures. Active and inactive are the calls of the source. The rule behind the calls is not given here.

By IC50 is commonly meant the concentration needed to halve the response being measured.

The subject of data set [1] is K562. In words: Antiproliferative activity against human K562 cells assessed as reduction in cell viability after 48 hrs by MTT assay. It counts as functional, cell-based. Particulars: K562, 48 h. For orientation: Formazan colour is commonly taken as a measure of viable cells.
Data set [2] concerns HEL. Put plainly: Antiproliferative activity against HEL cells harboring JAK2 V617F mutant assessed as reduction in cell viability after 48 hrs by MTT assay. Particulars: Homo sapiens. The format is functional, cell-based.
The target of data set [3] is T1, Protein deacetylase HDAC6 (Homo sapiens, UniProt Q9UBN7).
T1 sequence (Q9UBN7 whole entry): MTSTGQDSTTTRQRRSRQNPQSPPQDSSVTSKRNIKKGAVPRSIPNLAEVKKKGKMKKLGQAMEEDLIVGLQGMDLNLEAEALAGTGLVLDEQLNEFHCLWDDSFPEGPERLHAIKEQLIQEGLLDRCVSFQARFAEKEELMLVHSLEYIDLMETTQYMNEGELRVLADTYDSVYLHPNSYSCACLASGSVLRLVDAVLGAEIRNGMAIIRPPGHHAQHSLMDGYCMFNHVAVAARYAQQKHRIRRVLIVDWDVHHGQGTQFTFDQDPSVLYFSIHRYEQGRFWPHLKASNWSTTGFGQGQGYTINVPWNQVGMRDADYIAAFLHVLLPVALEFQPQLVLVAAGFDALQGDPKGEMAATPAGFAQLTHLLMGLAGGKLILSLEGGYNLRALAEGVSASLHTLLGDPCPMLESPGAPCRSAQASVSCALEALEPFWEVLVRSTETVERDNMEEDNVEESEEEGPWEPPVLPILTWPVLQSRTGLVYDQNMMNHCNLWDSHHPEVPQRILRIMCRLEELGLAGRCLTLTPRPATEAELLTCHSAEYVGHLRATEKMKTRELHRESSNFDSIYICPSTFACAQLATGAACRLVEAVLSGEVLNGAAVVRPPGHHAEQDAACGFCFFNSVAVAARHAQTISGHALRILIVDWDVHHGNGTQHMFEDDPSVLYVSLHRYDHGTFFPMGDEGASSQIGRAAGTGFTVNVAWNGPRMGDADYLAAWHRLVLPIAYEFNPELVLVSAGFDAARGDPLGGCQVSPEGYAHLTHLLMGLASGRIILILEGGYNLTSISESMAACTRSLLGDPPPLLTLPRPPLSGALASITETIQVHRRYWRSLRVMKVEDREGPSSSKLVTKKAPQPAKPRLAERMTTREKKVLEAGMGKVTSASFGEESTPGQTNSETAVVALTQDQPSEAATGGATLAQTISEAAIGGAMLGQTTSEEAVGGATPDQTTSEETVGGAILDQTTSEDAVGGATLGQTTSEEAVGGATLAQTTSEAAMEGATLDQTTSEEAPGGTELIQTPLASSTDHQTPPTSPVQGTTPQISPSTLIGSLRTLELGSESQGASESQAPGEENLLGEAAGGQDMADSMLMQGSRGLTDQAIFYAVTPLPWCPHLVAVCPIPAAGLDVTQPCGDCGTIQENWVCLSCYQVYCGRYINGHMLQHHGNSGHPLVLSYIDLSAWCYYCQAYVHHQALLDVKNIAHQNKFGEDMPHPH
Put plainly: Inhibition of recombinant human HDAC6 using p53 (379 to 382 residues) derived fluorogenic peptide RHKKAc as substrate.

The test system of another data set is MOLT-4. Put plainly: Antiproliferative activity against human MOLT4 cells assessed as reduction in cell viability after 48 hrs by MTT assay. It counts as functional, cell-based. Particulars: MOLT-4, 48 h. In short, it runs like this:
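Cells kept in RPMI1640 with 10% FBS at 37 °C, 5% CO2. Seeded and grown for 12 h, then exposed to a range of compound concentrations for 48 h. 0.5% MTT added for 4 h, formazan dissolved in DMSO, absorbance read at 570 nm.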

The test system of the next data set is Jurkat. In words: Antiproliferative activity against human Jurkat cells assessed as reduction in cell viability after 48 hrs by MTT assay. It counts as functional, cell-based.
The test system of data set [4] is HEL. Put plainly: Synergistic antiproliferative activity against HEL cells harboring JAK2 V617F mutant assessed as reduction in cell viability after 48 hrs in presence of SAHA by MTT assay. The format is functional, cell-based. As to conditions: Homo sapiens.
Data set [5] deals with K562. Put plainly: Synergistic antiproliferative activity against human K562 cells assessed as reduction in cell viability after 48 hrs in presence of SAHA by MTT assay. It counts as functional, cell-based. Particulars: K562, 48 h.
Data set [6] has as its system HEL. Put plainly: Synergistic antiproliferative activity against HEL cells harboring JAK2 V617F mutant assessed as combination index after 48 hrs in presence of SAHA by MTT assay. It counts as functional, Homo sapiens.
Data set [7] relates to K562. In words: Synergistic antiproliferative activity against human K562 cells assessed as combination index after 48 hrs in presence of SAHA by MTT assay. The format is functional.
The subject of data set [8] is HEL. In words: Induction of apoptosis in HEL cells assessed as viable cells at 1 uM after 24 hrs by Annexin-V/propidium iodide staining-based flow cytometric analysis (reference value: 87.5%). It counts as functional, Homo sapiens. Particulars: Homo sapiens, HEL, 24 h; read-out: Activity. A general note: In flow cytometry, cells or beads pass a laser one at a time.

The subject of data set [9] is HEL. In words: Induction of apoptosis in HEL cells assessed as early apoptotic cells at 1 uM after 24 hrs by Annexin-V/propidium iodide staining-based flow cytometric analysis (reference value: 12.5%). It counts as functional, Homo sapiens.
Data set [10] relates to HEL. Put plainly: Induction of apoptosis in HEL cells assessed as late apoptotic cells at 1 uM after 24 hrs by Annexin-V/propidium iodide staining-based flow cytometric analysis (reference value: 0.023%). It counts as functional, Homo sapiens.
Data set [11] deals with HEL. In words: Induction of apoptosis in HEL cells assessed as necrotic apoptotic cells at 1 uM after 24 hrs by Annexin-V/propidium iodide staining-based flow cytometric analysis (reference value: 0.011%). It counts as functional, Homo sapiens.
For data set [12], the system named is K562. In words: Induction of apoptosis in human K562 cells assessed as viable cells at 1 uM after 24 hrs by Annexin-V/propidium iodide staining-based flow cytometric analysis (reference value: 85.7%). It counts as functional. Particulars: Homo sapiens, K562, 24 h; read-out: Activity.
In data set [13] the test system is K562. Put plainly: Induction of apoptosis in human K562 cells assessed as early apoptotic cells at 1 uM after 24 hrs by Annexin-V/propidium iodide staining-based flow cytometric analysis (reference value: 7.55%). It counts as functional.
Data set [14] relates to K562. Put plainly: Induction of apoptosis in human K562 cells assessed as late apoptotic cells at 1 uM after 24 hrs by Annexin-V/propidium iodide staining-based flow cytometric analysis (reference value: 5.87%). The format is functional.
Data set [15] has as its system K562. Put plainly: Induction of apoptosis in human K562 cells assessed as necrotic apoptotic cells at 1 uM after 24 hrs by Annexin-V/propidium iodide staining-based flow cytometric analysis (reference value: 0.827%). The format is functional.
Data set [16] concerns HEL. In words: Antitumor activity against HEL cells xenografted in BALB/c nu mouse assessed as reduction in tumor volume at 100 mg/kg/day, ip administered for 16 days and measured every 3 days during compound dosing by caliper method relative to control. It counts as functional, Homo sapiens. As to conditions: read-out: TGI.
The subject of data set [17] is HEL. Put plainly: Antitumor activity against HEL cells xenografted in BALB/c nu mouse assessed as tumor growth inhibition at 70 mg/kg/day, ip administered for 16 days and measured every 3 days during compound dosing in presence of SAHA by caliper method relative to control. The format is functional, Homo sapiens. As to conditions: read-out: TGI. In short, it runs like this: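 Male BALB/c-nu mice (5-6 weeks) inoculated subcutaneously in the right flank with 1 × 10^7 HEL cells. Randomized at day 10 (6 per group). Dosed IP daily for 16 days; controls received PBS with 5% DMSO. Tumors measured by caliper every three days (V = ab²/2) and body weight monitored. TGI calculated from final tumor weights versus control.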

Data set [18] in a line: Toxicity in BALB/c nu mouse xenografted with HEL cells assessed as change in body weight at 70 mg/kg/day, ip administered for 16 days and measured every day during compound dosing in presence of SAHA. The format is organism-based. As to conditions: in vivo, 384 h.
Data set [19] is described as follows: Drug level in tumor of BALB/c nu mouse xenografted with HEL cells at 100 mg/kg/day, ip administered for 5 days and measured 1 hr post-last dose by LC-MS/MS analysis. As to conditions: in vivo. It counts as ADME, organism-based, Neoplasm. In short, it runs like this:
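HEL-xenografted male BALB/c-nu mice dosed IP at 100 mg/kg/day for 5 days. Sacrificed 0.5, 1.0 and 4.0 h after the last dose. Plasma separated and stored at -80 °C. Tumors homogenized in normal saline (5:1 v/w) and sonicated. Samples deproteinized with methanol containing internal standard, centrifuged, diluted in methanol/acetonitrile and recentrifuged.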

Data set [20] is described as follows: Toxicity in BALB/c nu mouse xenografted with HEL cells assessed as injury to internal organs at 70 mg/kg/day, ip administered for 16 days and measured post-last dose in presence of SAHA. Particulars: in vivo, 384 h. It counts as organism-based.
In the next data set the target is Histone deacetylase 2 (Homo sapiens, UniProt Q92769). Particulars: A549, at 80 to 400 nM.
Histone deacetylase 2, sequence (Q92769 whole entry): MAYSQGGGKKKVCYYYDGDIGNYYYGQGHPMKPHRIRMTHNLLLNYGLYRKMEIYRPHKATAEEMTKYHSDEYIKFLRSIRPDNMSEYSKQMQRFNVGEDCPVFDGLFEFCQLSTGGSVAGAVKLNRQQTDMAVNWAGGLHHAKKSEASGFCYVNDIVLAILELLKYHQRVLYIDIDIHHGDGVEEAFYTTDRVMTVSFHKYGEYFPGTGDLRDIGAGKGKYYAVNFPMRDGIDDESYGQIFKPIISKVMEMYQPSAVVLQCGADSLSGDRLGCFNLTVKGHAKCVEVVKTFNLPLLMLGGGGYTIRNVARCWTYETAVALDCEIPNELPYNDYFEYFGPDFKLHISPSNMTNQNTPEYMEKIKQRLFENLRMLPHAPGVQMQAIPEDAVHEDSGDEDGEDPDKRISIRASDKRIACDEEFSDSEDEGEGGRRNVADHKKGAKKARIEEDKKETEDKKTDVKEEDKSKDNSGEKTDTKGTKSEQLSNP

As for `N#CC[C@H](C1CCCC1)n1cc(-c2ncnc3[nH]ccc23)cn1` [RUXOLITINIB], the IC50 in the data set on K562 [1] was 23.2 µM; with HEL [2] it was 18.6 µM; in data set [3], 0.015 µM; in the data set on MOLT-4, 15.8 µM; in the data set on Jurkat it was > 5 µM; with HEL [4] it was 0.3 µM. Also, the IC50 in the data set on K562 [5] was determined as 1.03 µM. Further, the CI is 0.48 in the data set on HEL [6] and 0.97 in the data set on K562 [7]. In addition, the values for the viability at 1 µM with HEL [8] and in the data set with K562 [12] were 79.4% and 75.2%, respectively. Moreover, the Activity was 8.08% with HEL [9]; 11.7% with HEL [10]; 0.85% in the data set with HEL [11]; 9.22% with K562 [13]; 15.3% in the data set with K562 [14]; 0.248% in the data set on K562 [15]. The Activity entry in data set [18] and in [20] was “Non-Toxic” in each case. The inhibition in vivo at 100 mg/kg/day in the data set on HEL [16] came to 27%. Further, in the data set on HEL [17], the inhibition in vivo at 70 mg/kg/day was found to be 57%. Besides, the Drug uptake entry in data set [19] is on record as “Active”. Also, on Histone deacetylase 2, the inhibition result is “Active”.
